Data published in ChEMBL document CHEMBL2040734, “Benzothiazoles: search for anticancer agents” (2012).

Experiments:
Format in all cases: functional
[1] = test system: TK-10; test: Cytotoxicity against human TK10 cells assessed as cell growth at 0.1 uM after 48 hrs by sulforhodamine B assay; conditions: TK-10, 48 h, read-out: Activity
[2] = test system: EKVX; test: Growth inhibition of human EKVX cells after 48 hrs by sulforhodamine B assay
Procedure, shortened: (§1)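 Adherent NCI-60 lines were grown in RPMI 1640 with 5% FBS and 2 mM L-glutamine, plated at 5000–40,000 cells/well and preincubated 24 h. They were then exposed to five concentrations (0.01–100 µM, from a DMSO stock) for 48 h at 37 °C, 5% CO2. Cells were fixed with cold TCA (10% final, 60 min, 4 °C) and stained with 0.4% SRB. Dye was solubilized in 10 mM Tris base and A515 read. GI50 was derived from time-zero, control and treated absorbances.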

[3] = test system: CCRF-CEM; test: Cytotoxicity against human CCRF-CEM cells at 0.01 uM after 48 hrs by sulforhodamine B assay
Procedure, shortened: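 CCRF-CEM suspension leukemia cells in RPMI 1640 with 5% FBS and 2 mM L-glutamine, plated 24 h before dosing. Five concentrations (0.01–100 µM) were applied from a DMSO stock for 48 h at 37 °C. Settled cells were fixed with 80% TCA (final 16%) and stained with SRB, with read-out at 515 nm. Percent growth was derived from time-zero and control absorbances.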

[4] = test system: CAKI-1; test: Cytotoxicity against human Caki1 cells assessed as cell growth at 1 uM after 48 hrs by sulforhodamine B assay; conditions: CAKI-1, 48 h, read-out: Activity
Procedure, shortened: (§2)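 NCI-60 five-dose screen. Cells were grown in RPMI 1640 with 5% FBS and 2 mM L-glutamine and preincubated 24 h. Compound (DMSO stock) was tested at 0.01, 0.1, 1, 10 and 100 µM for 48 h at 37 °C. Cells were fixed in situ with cold TCA (final 10%) and stained with 0.4% SRB. A515 was read, and percent growth was calculated against time-zero and control plates.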

[5] = test system: BT-549; test: Cytotoxicity against human BT549 cells assessed as cell growth at 100 uM after 48 hrs by sulforhodamine B assay; conditions: BT-549, 48 h, read-out: Activity; procedure, shortened: as §2
[6] = test system: M14; test: Cytotoxicity against human M14 cells assessed as cell growth at 0.1 uM after 48 hrs by sulforhodamine B assay; conditions: M14, 48 h, read-out: Activity
[7] = test system: SK-OV-3; test: Cytotoxicity against human SKOV3 cells assessed as cell growth at 10 uM after 48 hrs by sulforhodamine B assay; conditions: SK-OV-3, 48 h, read-out: Activity
[8] = test system: NCI-H23; test: Cytotoxicity against human NCI-H23 cells assessed as cell growth at 10 uM after 48 hrs by sulforhodamine B assay; conditions: NCI-H23, 48 h, read-out: Activity
[9] = test system: OVCAR-8; test: Cytotoxicity against human OVCAR8 cells assessed as cell growth at 1 uM after 48 hrs by sulforhodamine B assay; conditions: OVCAR-8, 48 h, read-out: Activity
[10] = test system: SF-539; test: Cytotoxicity against human SF539 cells assessed as cell growth at 0.1 uM after 48 hrs by sulforhodamine B assay; conditions: SF-539, 48 h, read-out: Activity
[11] = test system: A549; test: Cytotoxicity against human A549 cells assessed as cell growth at 10 '-5 M after 48 hrs by sulforhodamine B assay; conditions: A549, 48 h, read-out: Activity
Procedure, shortened: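 Primary NCI-60 single-dose screen at 10 µM. Cells were grown in RPMI 1640 with 5% FBS and 2 mM L-glutamine and plated 24 h before drug addition. Compound was solubilized in DMSO, then exposed for 48 h at 37 °C under 5% CO2. Cells were TCA-fixed and stained with SRB, and absorbance was read at 515 nm. Growth was expressed relative to time-zero and untreated controls.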

[12] = test system: SK-MEL-2; test: Growth inhibition of human SK-MEL-2 cells after 48 hrs by sulforhodamine B assay; conditions: SK-MEL-2, 48 h; procedure, shortened: as §1
[13] = test system: NCI-H522; test: Cytotoxicity against human NCI-H522 cells assessed as cell growth at 10 '-5 M after 48 hrs by sulforhodamine B assay; conditions: NCI-H522, 48 h, read-out: Activity
[14] = test system: SW-620; test: Cytotoxicity against human SW620 cells assessed as cell growth at 100 uM after 48 hrs by sulforhodamine B assay; conditions: SW-620, 48 h, read-out: Activity
[15] = test system: OVCAR-5; test: Cytotoxicity against human OVCAR5 cells assessed as cell growth at 1 uM after 48 hrs by sulforhodamine B assay; conditions: OVCAR-5, 48 h, read-out: Activity
[16] = test system: UACC-257; test: Cytotoxicity against human UACC257 cells assessed as cell growth at 1 uM after 48 hrs by sulforhodamine B assay; conditions: UACC-257, 48 h, read-out: Activity
[17] = Cytotoxicity against human Hs 578T cells assessed as cell growth at 10 uM after 48 hrs by sulforhodamine B assay; conditions: read-out: Activity
Procedure, shortened: (§3)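 Five-dose NCI panel run at 0.01, 0.1, 1, 10 and 100 µM. Cells were in RPMI 1640 with 5% FBS and 2 mM L-glutamine, seeded at 5000–40,000 cells/well and pre-incubated 24 h. Drug was diluted from a DMSO stock into medium with 50 µg/ml gentamicin. Exposure was 48 h at 37 °C, 5% CO2. Cells were fixed with cold TCA and stained with 0.4% SRB, read at 515 nm. Percent growth came from time-zero, control and test absorbances.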

[18] = test system: SK-MEL-28; test: Cytotoxicity against human SK-MEL-28 cells assessed as cell growth at 0.1 uM after 48 hrs by sulforhodamine B assay; conditions: SK-MEL-28, 48 h, read-out: Activity
[19] = test system: HOP-62; test: Cytotoxicity against human HOP62 cells assessed as cell growth at 1 uM after 48 hrs by sulforhodamine B assay; conditions: HOP-62, 48 h, read-out: Activity; procedure, shortened: as §3
[20] = test system: MDA-MB-231; test: Cytotoxicity against human MDA-MB-231 cells assessed as cell growth at 100 uM after 48 hrs by sulforhodamine B assay; conditions: MDA-MB-231, 48 h, read-out: Activity
[21] = test system: SNB-75; test: Cytotoxicity against human SNB75 cells assessed as cell growth at 10 uM after 48 hrs by sulforhodamine B assay; conditions: SNB-75, 48 h, read-out: Activity
[22] = test system: Malme-3M; test: Cytotoxicity against human MALME-3M cells assessed as cell growth at 100 uM after 48 hrs by sulforhodamine B assay; conditions: read-out: Activity
[23] = test system: SN12C; test: Cytotoxicity against human SN12C cells assessed as cell growth at 0.01 uM after 48 hrs by sulforhodamine B assay; conditions: read-out: Activity
[24] = test system: NCI-H460; test: Cytotoxicity against human NCI-H460 cells assessed as cell growth at 100 uM after 48 hrs by sulforhodamine B assay; conditions: NCI-H460, 48 h, read-out: Activity
[25] = test system: A498; test: Cytotoxicity against human A498 cells assessed as cell growth at 10 uM after 48 hrs by sulforhodamine B assay; conditions: A498, 48 h, read-out: Activity; procedure, shortened: as §2
[26] = test system: KM12; test: Cytotoxicity against human KM12 cells assessed as cell growth at 10 '-5 M after 48 hrs by sulforhodamine B assay; conditions: KM12, 48 h, read-out: Activity

| Structure (SMILES) | growth at 0.1 µM [1] | LC50 [2] | TGI [2] | Activity [3] | growth at 1 µM [4] | growth at 100 µM [5] | growth at 0.1 µM [6] | growth at 10 µM [7] | growth at 10 µM [8] | growth at 1 µM [9] | growth at 0.1 µM [10] | growth at 10 µM [11] | TGI [12] | growth at 10 µM [13] | growth at 100 µM [14] | growth at 1 µM [15] | growth at 1 µM [16] | growth at 10 µM [17] | growth at 0.1 µM [18] | growth at 1 µM [19] | other results |
| --- | --- | --- | --- | --- | --- | --- | --- | --- | --- | --- | --- | --- | --- | --- | --- | --- | --- | --- | --- | --- | --- |
| Cc1ccc2nc(Nc3c(C)cccc3C)sc2c1 | 94% | > 100 µM | > 100 µM | 94% | 39% | 73% | 104% | 47% | 58% | 89% | 97% | 32.6% | > 100 µM | 19.7% | 45% | 79% | 83% | 40% | 92% | 66% | LC50 (concentration killing 50% of cells present at time zero) [12]: > 100 µM; growth at 100 µM [20]: -6%; growth at 10 µM [21]: 36%; growth at 100 µM [22]: 53%; growth at 0.01 µM [23]: 88%; growth at 100 µM [24]: 51%; growth at 10 µM [25]: -1%; growth at 10 µM [26]: 11.1% |
| Clc1cccc(Cl)c1Nc1nc2cccc(Cl)c2s1 | 94% | 4.26 µM | 1.4 µM | 96% | 18% | -48% | 101% | -89% | -71% | 58% | 100% | 0.55% | 3.35 µM | -64% | -82% | 79% | 68% | -41% | 94% | 67% | GI50 [2]: 0.299 µM; GI50 [12]: 1.43 µM; growth at 100 µM [20]: -70%; growth at 10 µM [21]: -32%; growth at 100 µM [22]: -84%; growth at 0.01 µM [23]: 91%; growth at 100 µM [24]: -39%; growth at 10 µM [25]: -97%; growth at 10 µM [26]: -68.5% |
